# Results as given in ChEMBL document CHEMBL1123853, “A novel class of cardiotonics. Synthesis and pharmacological properties of [4-(substituted-amino)phenyl]pyridazinones and related derivatives” (1987).
# Key:
# Canis familiaris [1] = assay: Inotropic activity determined by evaluating the % change in Cardiac out put (CO)at a dose of 3 ug/kg administered intravenously […]; assay type: functional, Canis lupus familiaris
# Procedure, shortened: (§1)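 Mongrel dogs of either sex, 7–15 kg, anesthetized with sodium pentobarbital (30 mg/kg iv), open-chest, intubated and ventilated on room air. Compounds given intravenously. A femoral artery catheter with pressure transducer recorded SBP and DBP. dP/dtmax, right ventricular contractile force, cardiac output and heart rate were also recorded, as % change at each iv dose.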
# Canis familiaris [2] = assay: Inotropic activity determined by evaluating the % change in Diastolic Blood Pressure (DBP) at a dose of 10 ug/kg administered intravenously […]; assay type: functional, Canis lupus familiaris; procedure, shortened: as §1
# Canis familiaris [3] = assay: Inotropic activity determined by evaluating the % change in Systolic Blood Pressure (SBP) at a dose of 1 ug/kg administered intravenously […]; assay type: functional, Canis lupus familiaris, Muscle tissue; procedure, shortened: as §1
# Canis familiaris [4] = assay: Inotropic activity determined by evaluating the % change in Diastolic Blood Pressure (DBP) at a dose of 3 ug/kg administered intravenously […]; assay type: functional, Canis lupus familiaris; procedure, shortened: as §1
# Canis familiaris [5] = assay: Inotropic activity determined by evaluating the % change in Heart Rate (HR) at a dose of 3 ug/kg administered intravenously […]; assay type: functional, Canis lupus familiaris; procedure, shortened: as §1
# Canis familiaris [6] = assay: Inotropic activity determined by evaluating the % change in contractile force (CF) of right ventricle at a dose of 3 ug/kg administered intravenously […]; assay type: functional, Canis lupus familiaris, Heart right ventricle; procedure, shortened: as §1
# Canis familiaris [7] = assay: Inotropic activity determined by evaluating the % change in Heart Rate (HR) at a dose of 1 ug/kg administered intravenously […]; assay type: functional, Canis lupus familiaris; procedure, shortened: as §1
# Canis familiaris [8] = assay: Inotropic activity determined by evaluating the % change in contractile force (CF) of right ventricle at a dose of 1 ug/kg administered intravenously […]; assay type: functional, Canis lupus familiaris, Heart right ventricle; procedure, shortened: as §1
# Canis familiaris [9] = assay: Inotropic activity determined by evaluating the % change in Diastolic Blood Pressure (DBP) at a dose of 1 ug/kg administered intravenously […]; assay type: functional, Canis lupus familiaris; procedure, shortened: as §1
# Canis familiaris [10] = assay: Inotropic activity determined by evaluating the % change in Cardiac out put (CO)at a dose of 10 ug/kg administered intravenously […]; assay type: functional, Canis lupus familiaris; procedure, shortened: as §1
# Canis familiaris [11] = assay: Inotropic activity determined by evaluating the % change in Systolic Blood Pressure (SBP) at a dose of 3 ug/kg administered intravenously […]; assay type: functional, Canis lupus familiaris, Muscle tissue; procedure, shortened: as §1
# Canis familiaris [12] = species on record: Canis familiaris; assay: Positive inotropic activity determined in the […](that produced 30% increase in dose- response curves [dP/dt(max)]); assay type: functional; conditions: Canis lupus familiaris
# Procedure, shortened: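 In the anesthetized open-chest dog (mongrel, 7–15 kg, pentobarbital 30 mg/kg iv, ventilated on room air), compounds were given intravenously and LV dP/dtmax was recorded. The dose giving a 30% rise in dP/dtmax was read from the dose-response curves. Results are mean ± SEM (n = 3) or mean ± range (n = 2).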
# Canis familiaris [13] = assay: Inotropic activity determined by evaluating the % change in Heart Rate (HR) at a dose of 10 ug/kg administered intravenously […]; assay type: functional, Canis lupus familiaris; procedure, shortened: as §1
# Canis familiaris [14] = assay: Inotropic activity determined by evaluating the % change in Systolic Blood Pressure (SBP) at a dose of 10 ug/kg administered intravenously […]; assay type: functional, Canis lupus familiaris; procedure, shortened: as §1
# Canis familiaris [15] = assay: Inotropic activity determined by evaluating the maximum rate of rise in left ventricular pressure at a dose of 1 ug/kg administered intravenously […]; assay type: functional, Canis lupus familiaris, Muscle tissue; procedure, shortened: as §1
# Canis familiaris [16] = assay: Inotropic activity determined by evaluating the maximum rate of rise in left ventricular pressure at a dose of 10 ug/kg administered intravenously […]; assay type: functional, Canis lupus familiaris, Muscle tissue; procedure, shortened: as §1
# Canis familiaris [17] = species on record: Canis familiaris; assay: Positive inotropic in the isolated papillary muscle of the dog.; assay type: functional, Canis lupus familiaris
# Procedure, shortened: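 Right ventricular anterior papillary muscle with septum, from mongrel dogs (7–12 kg, pentobarbital 30 mg/kg iv). It was perfused at about 100 mmHg via the septal artery with blood from a heparinized donor dog and paced at 120/min (1 ms pulses, about 1.5× threshold). Isometric tension was recorded. Saline solutions were injected intra-arterially, with amrinone as reference. ED15 (15% rise in developed tension) was taken from log dose-response curves. Results are mean ± SEM (n = 7) or mean ± range (n = 2).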
# Canis familiaris [18] = assay: Inotropic activity determined by evaluating the % change in Cardiac out put (CO)at a dose of 1 ug/kg administered intravenously […]; assay type: functional, Canis lupus familiaris; procedure, shortened: as §1
# Canis familiaris [19] = assay: Inotropic activity determined by evaluating the maximum rate of rise in left ventricular pressure at a dose of 3 ug/kg administered intravenously […]; assay type: functional, Canis lupus familiaris, Muscle tissue; procedure, shortened: as §1
# Canis familiaris [20] = assay: Inotropic activity determined by evaluating the % change in contractile force (CF) of right ventricle at a dose of 10 ug/kg administered intravenously […]; assay type: functional, Canis lupus familiaris, Heart right ventricle; procedure, shortened: as §1
# Canis familiaris [21] = assay: Inotropic activity determined by evaluating the % change in Heart Rate (HR) at a dose of 30 ug/kg administered intravenously […]; assay type: functional, Canis lupus familiaris; procedure, shortened: as §1
# Canis familiaris [22] = assay: Inotropic activity determined by evaluating the maximum rate of rise in left ventricular pressure at a dose of 30 ug/kg administered intravenously […]; assay type: functional, Canis lupus familiaris, Muscle tissue; procedure, shortened: as §1
# Canis familiaris [23] = assay: Inotropic activity determined by evaluating the % change in Diastolic Blood Pressure (DBP) at a dose of 30 ug/kg administered intravenously […]; assay type: functional, Canis lupus familiaris; procedure, shortened: as §1
# Canis familiaris [24] = assay: Inotropic activity determined by evaluating the % change in Cardiac out put (CO)at a dose of 30 ug/kg administered intravenously […]; assay type: functional, Canis lupus familiaris; procedure, shortened: as §1
# Canis familiaris [25] = assay: Inotropic activity determined by evaluating the % change in contractile force (CF) of right ventricle at a dose of 30 ug/kg administered intravenously […]; assay type: functional, Canis lupus familiaris, Heart right ventricle; procedure, shortened: as §1
# Canis familiaris [26] = assay: Inotropic activity determined by evaluating the % change in Systolic Blood Pressure (SBP) at a dose of 30 ug/kg administered intravenously […]; assay type: functional, Canis lupus familiaris, Muscle tissue; procedure, shortened: as §1
Compound,Change of CO (Canis familiaris [1]) [%],Change of DBP (Canis familiaris [2]) [%],Change of DBP (Canis familiaris [4]) [%],Change of HR (Canis familiaris [5]) [%],Change of CF (Canis familiaris [6]) [%],Change of CO (Canis familiaris [10]) [%],Change of SBP (Canis familiaris [11]) [%],ED30 (Canis familiaris [12]) [µg/kg],Change of HR (Canis familiaris [13]) [%],Change of SBP (Canis familiaris [14]) [%],dP/dt (Canis familiaris [16]) [%],ED15 (Canis familiaris [17]) [µg],dP/dt (Canis familiaris [19]) [%],Change of CF (Canis familiaris [20]) [%],other results
CC1CC(=O)NN=C1c1ccc(Nc2ccncc2)cc1.Cl (stereo not given),11.7,-31.4,-21.2,15.8,22.7,24.5,-14.1,4.4,25.1,-23.6,58.4,1.5,19.5,61.5,Change of SBP (Canis familiaris [3]): -4.7%; Change of HR (Canis familiaris [7]): 3.4%; Change of CF (Canis familiaris [8]): 7.9%; Change of DBP (Canis familiaris [9]): -7.3%; dP/dt (Canis familiaris [15]): 8.1%; Change of CO (Canis familiaris [18]): 5.1%
Cl.O=C1CCC(c2ccc(Nc3ccncc3)cc2)=NN1,12.6,-22,-10.9,5.8,34.4,17.2,-7.9,8.5,9.9,-16.1,37.3,4.1,20.9,56.4,Change of HR (Canis familiaris [21]): 17.4%; dP/dt (Canis familiaris [22]): 69.1%; Change of DBP (Canis familiaris [23]): -32.9%; Change of CO (Canis familiaris [24]): 27.7%; Change of CF (Canis familiaris [25]): 78.9%; Change of SBP (Canis familiaris [26]): -24.9%
